{"source": "ChEMBL document CHEMBL5712920", "about": "“The histone methyltransferase inhibitor A-366 enhances hemoglobin expression in erythroleukemia cells upon co-exposure with chemical inducers in culture” (J Biol Res (Thessalon), 2021)", "key": {"[1]": {"system": "FLC clone 745", "experiment": "Induction of cell cycle arrest in HMBA-stimulated mouse FLC clone 745 cells assessed as accumulation cells at > 4N phase at 10^-6 M after 72 hrs by PI staining based flow cytometric analysis (reference value: 4.66%)", "assay_type": "functional", "conditions": "dose 1 10^-6M, at 1 µM", "in_short": "(§1)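 MEL cells plated at 5 × 10^5 per well and synchronized by serum deprivation for 24 h. Cells then incubated with compound at 10−6 M, alone or with HMBA 5 × 10−3 M, for 24, 48 and 72 h. Fixed in 70% ethanol overnight at 4 °C, stained with propidium iodide, and DNA content measured by flow cytometry to assign subG1, G1, S, G2/M and >4N fractions.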"}, "[2]": {"system": "FLC clone 745", "experiment": "Induction of cell cycle arrest in HMBA-stimulated mouse FLC clone 745 cells assessed as accumulation cells at subG1 phase at 10^-6 M after 24 hrs by PI staining based flow cytometric analysis (reference value: 41.78%)", "assay_type": "functional", "conditions": "dose 1 10^-6M, at 1 µM", "in_short": "as §1"}, "[3]": {"system": "FLC clone 745", "experiment": "Induction of cell cycle arrest in HMBA-stimulated mouse FLC clone 745 cells assessed as accumulation cells at G2/M phase at 10^-6 M after 24 hrs by PI staining based flow cytometric analysis (reference value: 9.52%)", "assay_type": "functional", "conditions": "dose 1 10^-6M, at 1 µM", "in_short": "as §1"}, "[4]": {"system": "FLC clone 745", "experiment": "Inhibition of G9a/GLP in HMBA-stiumulated mouse FLC clone 745 cells assessed as increase in HBB protein expression at 10^-6 M after 48 hrs by Western blot analsysis", "assay_type": "cell-based", "conditions": "dose 1.0 10^-6M", "in_short": "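MEL cells treated for 48 h with HMBA 5 × 10−3 M plus compound at 10−6 M. About 10^6 cells lysed in Tris/NaCl/2% SDS, sonicated, and protein quantified by BCA. 20 µg run on a 12% SDS-PAGE gel and transferred to PVDF. Membrane probed overnight at 4 °C with anti-hemoglobin β/γ/δ/ε, with β-tubulin as loading control, then HRP secondary for 1 h at room temperature.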"}, "[5]": {"system": "FLC clone 745", "experiment": "Cytotoxicity against mouse FLC clone 745 cells assessed as reduction in cell viability at IC50 concentration measured up to 96 hrs by Neubauer chamber based microscopic analysis", "assay_type": "toxicity", "conditions": "flc clone 745, 96 h", "in_short": "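MEL-745 cells treated continuously with compound at its previously determined 48 h IC50, without inducer, for up to 96 h. Total cell number counted daily in a Neubauer chamber. Final DMSO ≤0.2% v/v.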"}, "[6]": {"system": "K562", "experiment": "Induction of apoptosis in human K562 cells assessed as effect on Bcl-2 mRNA expression level at 1 to 10 uM cells after 48 hrs by qPCR analysis", "assay_type": "toxicity, cell-based", "conditions": "k562, 48 h, dose 1-10 µM", "in_short": "(§2)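 K562 cells at 10^5 cells/ml grown without compound (control) or with 10−6 M or 10−5 M compound for 48 h. Total RNA isolated, then checked by gel electrophoresis and spectrophotometry. Transcripts quantified by qPCR.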"}, "[7]": {"system": "K562", "experiment": "Induction of apoptosis in human K562 cells assessed as effect on Bax mRNA expression level at 1 to 10 uM cells after 48 hrs by qPCR analysis", "assay_type": "toxicity, cell-based", "conditions": "k562, 48 h, dose 1-10 µM", "in_short": "as §2"}, "[8]": {"system": "FLC clone 745", "experiment": "Induction of cell cycle arrest in HMBA-stimulated mouse FLC clone 745 cells assessed as accumulation cells at G2/M phase at 10^-6 M after 48 hrs by PI staining based flow cytometric analysis (reference value: 6.67%)", "assay_type": "functional", "conditions": "dose 1 10^-6M, at 1 µM", "in_short": "as §1"}, "[9]": {"system": "FLC clone 745", "experiment": "Induction of cell cycle arrest in mouse FLC clone 745 cells assessed as accumulation cells at G2/M phase at 10^-6 M after 24 hrs by PI staining based flow cytometric analysis (reference value: 14.35%)", "assay_type": "functional", "conditions": "dose 1 10^-6M, at 1 µM", "in_short": "as §1"}, "[10]": {"system": "FLC clone 745", "experiment": "Induction of cell cycle arrest in mouse FLC clone 745 cells assessed as accumulation cells at > 4N phase at 10^-6 M after 48 hrs by PI staining based flow cytometric analysis (reference value: 7.11%)", "assay_type": "functional", "conditions": "dose 1 10^-6M, at 1 µM", "in_short": "as §1"}, "[11]": {"system": "FLC clone 745", "experiment": "Induction of cell cycle arrest in HMBA-stimulated mouse FLC clone 745 cells assessed as accumulation cells at G1/G0 phase at 10^-6 M after 24 hrs by PI staining based flow cytometric analysis (reference value: 17.28%)", "assay_type": "functional", "conditions": "dose 1 10^-6M, at 1 µM", "in_short": "as §1"}, "[12]": {"system": "FLC clone 745", "experiment": "Induction of cell cycle arrest in mouse FLC clone 745 cells assessed as accumulation cells at S phase at 10^-6 M after 48 hrs by PI staining based flow cytometric analysis (reference value: 29.53%)", "assay_type": "functional", "conditions": "dose 1 10^-6M, at 1 µM", "in_short": "as §1"}, "[13]": {"system": "FLC clone 745", "experiment": "Induction of cell cycle arrest in HMBA-stimulated mouse FLC clone 745 cells assessed as accumulation cells at > 4N phase at 10^-6 M after 24 hrs by PI staining based flow cytometric analysis (reference value: 9.83%)", "assay_type": "functional", "conditions": "dose 1 10^-6M, at 1 µM", "in_short": "as §1"}, "[14]": {"experiment": "Cytotoxicity against mouse FLC clone 745 cells assessed as reduction in cell viability measured after 48 hrs by Neubauer chamber based microscopic analysis", "assay_type": "toxicity"}, "[15]": {"system": "FLC clone 745", "experiment": "Induction of cell cycle arrest in mouse FLC clone 745 cells assessed as accumulation cells at S phase at 10^-6 M after 24 hrs by PI staining based flow cytometric analysis (reference value: 28.46%)", "assay_type": "functional", "conditions": "dose 1 10^-6M, at 1 µM", "in_short": "as §1"}, "[16]": {"system": "FLC clone 745", "experiment": "Induction of cell cycle arrest in mouse FLC clone 745 cells assessed as accumulation cells at G1/G0 phase at 10^-6 M after 24 hrs by PI staining based flow cytometric analysis (reference value: 19.61%)", "assay_type": "functional", "conditions": "dose 1 10^-6M, at 1 µM", "in_short": "as §1"}, "[17]": {"system": "FLC clone 745", "experiment": "Induction of cell cycle arrest in HMBA-stimulated mouse FLC clone 745 cells assessed as accumulation cells at > 4N phase at 10^-6 M after 48 hrs by PI staining based flow cytometric analysis (reference value: 2.83%)", "assay_type": "functional", "conditions": "dose 1 10^-6M, at 1 µM", "in_short": "as §1"}, "[18]": {"experiment": "Inhibition of G9a/GLP in HMBA-stiumulated mouse FLC clone 745 cells assessed as increase in erythroid differentiation at IC50 concentration measured after 96 hrs by benzidine-H2O2 based assay (reference value: 79.45%)", "conditions": "condition erythroleukemia"}, "[19]": {"system": "K562", "experiment": "Induction of apoptosis in human K562 cells assessed as effect on caspase-3 mRNA expression level at 1 to 10 uM cells after 48 hrs by qPCR analysis", "assay_type": "toxicity, cell-based", "conditions": "k562, 48 h, dose 1-10 µM", "in_short": "as §2"}, "[20]": {"system": "FLC clone 745", "experiment": "Induction of cell cycle arrest in HMBA-stimulated mouse FLC clone 745 cells assessed as accumulation cells at subG1 phase at 10^-6 M after 72 hrs by PI staining based flow cytometric analysis (reference value: 58.77%)", "assay_type": "functional", "conditions": "dose 1 10^-6M, at 1 µM", "in_short": "as §1"}, "[21]": {"system": "FLC clone 745", "experiment": "Induction of cell cycle arrest in HMBA-stimulated mouse FLC clone 745 cells assessed as accumulation cells at G1/G0 phase at 10^-6 M after 48 hrs by PI staining based flow cytometric analysis (reference value: 15.23%)", "assay_type": "functional", "conditions": "dose 1 10^-6M, at 1 µM", "in_short": "as §1"}, "[22]": {"system": "FLC clone 745", "experiment": "Induction of cell cycle arrest in mouse FLC clone 745 cells assessed as accumulation cells at > 4N phase at 10^-6 M after 72 hrs by PI staining based flow cytometric analysis (reference value: 14.89%)", "assay_type": "functional", "conditions": "dose 1 10^-6M, at 1 µM", "in_short": "as §1"}, "[23]": {"system": "FLC clone 745", "experiment": "Induction of cell cycle arrest in mouse FLC clone 745 cells assessed as accumulation cells at subG1 phase at 10^-6 M after 72 hrs by PI staining based flow cytometric analysis (reference value: 9.87%)", "assay_type": "functional", "conditions": "dose 1 10^-6M, at 1 µM", "in_short": "as §1"}, "[24]": {"system": "FLC clone 745", "experiment": "Induction of cell cycle arrest in HMBA-stimulated mouse FLC clone 745 cells assessed as accumulation cells at G2/M phase at 10^-6 M after 72 hrs by PI staining based flow cytometric analysis (reference value: 9.86%)", "assay_type": "functional", "conditions": "dose 1 10^-6M, at 1 µM", "in_short": "as §1"}, "[25]": {"system": "FLC clone 745", "experiment": "Induction of cell cycle arrest in mouse FLC clone 745 cells assessed as accumulation cells at > 4N phase at 10^-6 M after 24 hrs by PI staining based flow cytometric analysis (reference value: 13.47%)", "assay_type": "functional", "conditions": "dose 1 10^-6M, at 1 µM", "in_short": "as §1"}}, "note": "Activity calls are given as the source filed them. The rule behind the calls is not given here.", "data": [{"smiles": "COc1cc2c(cc1OCCCN1CCCC1)N=C(N)C21CCC1", "values": [{"measurement": "Activity", "setting": "[1]", "result": 2.89, "unit": "%"}, {"measurement": "Activity", "setting": "[2]", "result": 55.4, "unit": "%"}, {"measurement": "Activity", "setting": "[3]", "result": 6.93, "unit": "%"}, {"measurement": "inhibition", "setting": "[4]", "result": "Active"}, {"measurement": "Activity", "setting": "[5]", "result": "Non-Toxic"}, {"measurement": "Activity", "setting": "[6]", "result": "Non-Toxic"}, {"measurement": "Activity", "setting": "[7]", "result": "Non-Toxic"}, {"measurement": "Activity", "setting": "[8]", "result": 5.67, "unit": "%"}, {"measurement": "Activity", "setting": "[9]", "result": 9.04, "unit": "%"}, {"measurement": "Activity", "setting": "[10]", "result": 9.4, "unit": "%"}, {"measurement": "Activity", "setting": "[11]", "result": 12.13, "unit": "%"}, {"measurement": "Activity", "setting": "[12]", "result": 29.12, "unit": "%"}, {"measurement": "Activity", "setting": "[13]", "result": 9.28, "unit": "%"}, {"measurement": "IC50 at 48 h", "setting": "[14]", "result": "> 100", "unit": "µM"}, {"measurement": "Activity", "setting": "[15]", "result": 23.91, "unit": "%"}, {"measurement": "Activity", "setting": "[16]", "result": 20.43, "unit": "%"}, {"measurement": "Activity", "setting": "[17]", "result": 3.08, "unit": "%"}, {"measurement": "inhibition (INH)", "setting": "[18]", "result": 83.75, "unit": "%"}, {"measurement": "Activity", "setting": "[19]", "result": "Non-Toxic"}, {"measurement": "Activity", "setting": "[20]", "result": 62.86, "unit": "%"}, {"measurement": "Activity", "setting": "[21]", "result": 11.73, "unit": "%"}, {"measurement": "Activity", "setting": "[22]", "result": 11.78, "unit": "%"}, {"measurement": "Activity", "setting": "[23]", "result": 39.53, "unit": "%"}, {"measurement": "Activity", "setting": "[24]", "result": 6.21, "unit": "%"}, {"measurement": "Activity", "setting": "[25]", "result": 9.49, "unit": "%"}]}]}
